Key:
[1] = system: Rattus norvegicus; experiment: Motor activity effect in reserpinized rat with tropolone pretreatment at 5 umol/kg, sc expressed as accumulation counts 0-30 min after treatment; type: functional
In short: (§1)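 Male Sprague-Dawley rats given reserpine 5 mg/kg ip 18 h before; some also given tropolone 50 mg/kg 30 min before. Compound given sc in the neck, or ip where stated. Locomotion recorded by photocell motility meters, one rat per cage, as accumulated counts over 0–30 min, mean ± SEM.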

[2] = system: Rattus norvegicus; experiment: Level of compound in rat cortex by pretreatment of tropolone (50 mg/kg, ip, 30min) at dose 8 umol/kg; type: functional, organism-based
In short: (§2)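 Female Wistar rats (170–200 g), compound sc in saline (1 mL/kg), killed 60 min later, with or without tropolone (50 mg/kg ip) before dosing. Striatum, cerebellum and cortex were extracted in perchloric acid, cleaned on Sephadex G10 and analysed by HPLC-ECD (pH 4.0, 15% methanol, 600 mV). Recovery-corrected, n = 3.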

[3] = system: Rattus norvegicus; experiment: Level of compound in rat cerebellum by pretreatment of tropolone (50 mg/kg, ip, 30min) at dose 40 umol/kg; type: functional, organism-based; in short: as §2
[4] = system: Rattus norvegicus; experiment: Level of compound in rat cerebellum by pretreatment of tropolone (50 mg/kg, ip, 30min) at dose 8 umol/kg; type: functional, organism-based; in short: as §2
[5] = system: Rattus norvegicus; experiment: Level of compound in rat striatum at dose 8 umol/kg; type: functional, organism-based; in short: as §2
[6] = Michaelis-Menten constant was measured against adenylate cyclase stimulation of cAMP formation in striatal homogenates; type: ADME, tissue-based; settings: tissue homogenate
[7] = Ratio of Vmax/Km was measured; type: ADME
In short: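 Crude COMT from rat liver (KCl homogenate, 105000g supernatant). Incubated at 37 °C in 50 mM phosphate buffer pH 7.4 with 10 mM MgCl2, S-adenosyl-L-methionine ([…] as printed), and substrate at 0.1–0.00125 mM (final concentrations), 15 min. Stopped with perchloric acid; the O-methylated product was measured by HPLC-electrochemical detection. Km and Vmax from Lineweaver-Burk plots of four experiments, each concentration run in triplicate.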

[8] = system: catechol-O-methyl transferase; experiment: Michaelis-Menten constant was measured for O-methylation (probably meta) by catechol-O-methyl transferase; type: ADME
In short: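 Crude rat liver COMT (105000g supernatant) at 37°C for 15 min with 0.1–0.00125 mM substrate, S-adenosyl-L-methionine, 10 mM MgCl2 and 50 mM phosphate pH 7.4 (final). Reaction stopped with perchloric acid; O-methyl product measured by HPLC-ECD. Km from Lineweaver-Burk plots, four experiments, each concentration in triplicate.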

[9] = system: Rattus norvegicus; experiment: Level of compound in rat cortex at dose 40 umol/kg; type: functional, organism-based; in short: as §2
[10] = system: Rattus norvegicus; experiment: Level of compound in rat striatum by pretreatment of tropolone (50 mg/kg, ip, 30min) at dose 40 umol/kg; type: functional, organism-based; in short: as §2
[11] = system: Rattus norvegicus; experiment: Motor activity effect in reserpinized rat at 50 umol/kg, sc expressed as accumulation counts 0-30 min after treatment; type: functional; in short: as §1
[12] = system: Rattus norvegicus; experiment: Level of compound in rat cerebellum at dose 8 umol/kg; type: functional, organism-based; in short: as §2
[13] = target: D(1A) dopamine receptor (Rattus norvegicus, UniProt P18901); experiment: In vitro affinity against Dopamine receptor D1 using [3H]SCH-23390 radioligand in rat striatal homogenate.
Chain of D(1A) dopamine receptor (P18901 whole entry): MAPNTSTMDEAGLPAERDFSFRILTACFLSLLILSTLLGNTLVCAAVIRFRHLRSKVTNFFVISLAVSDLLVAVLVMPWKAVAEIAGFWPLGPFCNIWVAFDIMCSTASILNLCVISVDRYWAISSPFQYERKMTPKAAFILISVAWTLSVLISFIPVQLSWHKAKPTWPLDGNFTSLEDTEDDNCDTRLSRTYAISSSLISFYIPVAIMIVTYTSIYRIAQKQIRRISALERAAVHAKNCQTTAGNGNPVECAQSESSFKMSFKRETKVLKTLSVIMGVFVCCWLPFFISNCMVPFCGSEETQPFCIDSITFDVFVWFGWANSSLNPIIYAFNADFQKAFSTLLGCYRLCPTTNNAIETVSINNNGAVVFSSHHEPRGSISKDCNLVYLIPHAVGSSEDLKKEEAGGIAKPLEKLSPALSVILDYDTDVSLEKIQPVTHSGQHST

[14] = target: D(2) dopamine receptor (Rattus norvegicus, UniProt P61169); experiment: In vitro affinity against Dopamine receptor D2 using [3H]DP-5,6-ADTN radioligand in rat striatal homogenate.
Chain of D(2) dopamine receptor (P61169 whole entry): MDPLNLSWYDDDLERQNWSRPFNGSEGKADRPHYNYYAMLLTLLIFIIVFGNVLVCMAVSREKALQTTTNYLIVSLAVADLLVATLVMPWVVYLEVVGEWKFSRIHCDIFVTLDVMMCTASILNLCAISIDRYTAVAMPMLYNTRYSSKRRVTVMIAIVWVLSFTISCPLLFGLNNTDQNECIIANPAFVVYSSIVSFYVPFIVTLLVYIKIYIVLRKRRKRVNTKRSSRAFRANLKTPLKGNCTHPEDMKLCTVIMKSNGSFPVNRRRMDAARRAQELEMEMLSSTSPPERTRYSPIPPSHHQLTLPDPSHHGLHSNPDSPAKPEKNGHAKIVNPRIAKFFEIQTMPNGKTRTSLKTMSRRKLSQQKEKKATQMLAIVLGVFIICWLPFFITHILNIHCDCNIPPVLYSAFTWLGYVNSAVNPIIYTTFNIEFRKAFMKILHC

[15] = system: Rattus norvegicus; experiment: Level of compound in rat cerebellum in the absence of tropolone at dose 40 umol/kg; type: functional, organism-based; in short: as §2
[16] = species: Rattus norvegicus; experiment: Dopa accumulation was evaluated in limbic system of male Sprague-Dawley rat.; type: functional
In short: (§3)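 Male Sprague-Dawley rats, 200–300 g; drug in saline given sc after NSD 1015 decarboxylase inhibition; Dopa measured by HPLC with electrochemical detection. Dose-response curves from four to six dose levels per substance and brain area; ED50 estimated as the dose giving half-maximal decrease of Dopa level.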

[17] = system: Rattus norvegicus; experiment: Level of compound in rat cortex in the absence of tropolone at dose 8 umol/kg; type: functional, organism-based; in short: as §2
[18] = system: Rattus norvegicus; experiment: Level of compound in rat cortex in the absence of tropolone at dose 40 umol/kg; type: functional, organism-based; in short: as §2
[19] = system: Rattus norvegicus; experiment: Level of compound in rat cerebellum in the absence of tropolone at dose 8 umol/kg; type: functional, organism-based; in short: as §2
[20] = system: Rattus norvegicus; experiment: Level of compound in rat striatum at dose 40 umol/kg; type: functional, organism-based; in short: as §2
[21] = system: Rattus norvegicus; experiment: Level of compound in rat striatum in the absence of tropolone at dose 40 umol/kg; type: functional, organism-based; in short: as §2
[22] = system: Rattus norvegicus; experiment: Level of compound in rat cerebellum at dose 40 umol/kg; type: functional, organism-based; in short: as §2
[23] = system: Rattus norvegicus; experiment: Presynaptic activity at the level of DA metabolism was determined at dose 45 umol/kg on striatal level of HVA; type: functional
In short: (§4)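 Female Wistar rats given 45 μmol/kg sc; striatal DOPAC and HVA measured by HPLC with electrochemical detection, compared with saline controls by Student's t test.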

[24] = system: Rattus norvegicus; experiment: Level of compound in rat cortex at dose 8 umol/kg; type: functional, organism-based; in short: as §2
[25] = species: Rattus norvegicus; experiment: Maximal cAMP production in rat striatal homogenates.; type: functional
In short: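 cAMP formation in rat striatal homogenates was read with an automated adenylate cyclase assay.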

[26] = system: Rattus norvegicus; experiment: Presynaptic activity at the level of DA metabolism was determined at dose 45 umol/kg on striatal level of DOPAC; type: functional; in short: as §4
[27] = system: Rattus norvegicus; experiment: Level of compound in rat cortex by pretreatment of tropolone (50 mg/kg, ip, 30min) at dose 40 umol/kg; type: functional, organism-based; in short: as §2
[28] = species: Rattus norvegicus; experiment: Dopa accumulation was evaluated in corpus striatum of male Sprague-Dawley rat.; type: functional; in short: as §3
[29] = system: Rattus norvegicus; experiment: Level of compound in rat striatum by pretreatment of tropolone (50 mg/kg, ip, 30min) at dose 8 umol/kg; type: functional, organism-based; in short: as §2
[30] = system: Rattus norvegicus; experiment: Level of compound in rat intraperitoneally; type: functional, organism-based
[31] = system: Rattus norvegicus; experiment: Level of compound in rat cerebellum at dose 45 umol/kg administered subcutaneously; type: functional, organism-based
In short: (§5)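 Female Wistar rats (170–200 g) given 45 μmol/kg ip or sc, killed 60 min later. Striatum, cerebellum and cortex were frozen and homogenised in 0.1 M perchloric acid, purified on Sephadex G10 and analysed by HPLC-ECD. O-methyl metabolite was read at 27% methanol and 750 mV. Values pmol/g tissue, n = 3.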

[32] = system: Rattus norvegicus; experiment: Level of compound 5 in rat cortex at dose 45 umol/kg administered subcutaneously; type: functional, organism-based; in short: as §5
[33] = species: Rattus norvegicus; experiment: Dopa accumulation was evaluated in limbic system of male Sprague-Dawley rat; type: functional; in short: as §3
[34] = system: Rattus norvegicus; experiment: Motor activity effect in reserpinized rat at 13 umol/kg, sc expressed as accumulation counts 0-30 min after treatment; type: functional
[35] = system: Rattus norvegicus; experiment: Level of compound 5 in rat cortex at dose 45 umol/kg administered intraperitoneally; type: functional, organism-based; in short: as §5
[36] = system: Rattus norvegicus; experiment: Level of compound 5 in rat striatum at dose 45 umol/kg administered subcutaneously; type: functional, organism-based; in short: as §5
[37] = system: Rattus norvegicus; experiment: Level of compound in rat cortex at dose 45 umol/kg administered subcutaneously; type: functional, organism-based; in short: as §5
[38] = species: Rattus norvegicus; experiment: Dopa accumulation was evaluated in corpus striatum of male Sprague-Dawley rat; type: functional; in short: as §3
[39] = system: Rattus norvegicus; experiment: Level of compound in rat striatum at dose 45 umol/kg administered subcutaneously.; type: functional, organism-based; in short: as §5
[40] = system: Rattus norvegicus; experiment: Level of compound 5 in rat cerebellum at dose 45 umol/kg administered subcutaneously; type: functional, organism-based; in short: as §5
[41] = system: Rattus norvegicus; experiment: Level of compound 5 in rat cerebellum at dose 45 umol/kg administered intraperitoneally; type: functional, organism-based; in short: as §5
[42] = system: Rattus norvegicus; experiment: Level of compound 5 in rat intraperitoneally; type: functional, organism-based; in short: as §5
[43] = system: Rattus norvegicus; experiment: Level of compound in rat cortex at dose 45 umol/kg administered intraperitoneally; type: functional, organism-based; in short: as §5
[44] = system: Rattus norvegicus; experiment: Level of compound in rat cerebellum at dose 45 umol/kg administered intraperitoneally; type: functional, organism-based; in short: as §5
[45] = system: Rattus norvegicus; experiment: Motor activity effect in reserpinized rat at 213 umol/kg, sc expressed as accumulation counts 0-30 min after treatment; type: functional
[46] = system: Rattus norvegicus; experiment: Motor activity effect in reserpinized rat with tropolone pretreatment at 50 umol/kg, ip expressed as accumulation counts 0-30 min after treatment; type: functional; in short: as §1
[47] = system: Rattus norvegicus; experiment: Motor activity effect in reserpinized rat with tropolone pretreatment at 10 umol/kg, ip expressed as accumulation counts 0-30 min after treatment; type: functional; in short: as §1
[48] = system: Rattus norvegicus; experiment: Level of compound in rat striatum at dose 45 umol/kg administered subcutaneously; type: functional, organism-based; in short: as §5

## CCCN1CCC[C@@H](c2ccc(O)c(O)c2)C1
[1]
  Motor activity: 69
[2]
  Level: 3250 pmol/g
[3]
  Level: 9330 pmol/g
[4]
  Level: 2290 pmol/g
[5]
  Level: 2330 pmol/g
[6]
  Km: 21 µM
[7]
  Ratio: 485
[8]
  Km: 77 µM
[9]
  Level: 17000 pmol/g
[10]
  Level: 9720 pmol/g
[11]
  Motor activity: 78
[12]
  Level: 2020 pmol/g
[13]
  Ki: 13.5 µM
[14]
  Ki: 0.012 µM
[15]
  Level: 63 pmol/g
[16]
  ED50: 8.5 µmol/kg
[17]
  Level: 16 pmol/g
[18]
  Level: 167 pmol/g
[19]
  Level: 10 pmol/g
[20]
  Level: 10300 pmol/g
[21]
  Level: 61 pmol/g
[22]
  Level: 9160 pmol/g
[23]
  Control: 65%
[24]
  Level: 3410 pmol/g
[25]
  Production (pM (mg of protein)-1): 138
[26]
  Control: 83%
[27]
  Level: 13200 pmol/g
[28]
  ED50: 8.2 µmol/kg
[29]
  Level: 2540 pmol/g

## CCCN1CCC[C@H](c2cccc(O)c2)C1
[30]
  Level: 7040 pmol/g
[31]
  Level: 15200 pmol/g
[32]
  Level: 211 pmol/g
[33]
  ED50: 1 µmol/kg
[34]
  Motor activity: 78
[35]
  Level: 243 pmol/g
[36]
  Level: 93 pmol/g
[37]
  Level: 18300 pmol/g
[38]
  ED50: 1.3 µmol/kg
[39]
  Level: 17600 pmol/g
[40]
  Level: 114 pmol/g
[41]
  Level: 98 pmol/g
[23]
  Control: 32%
[42]
  Level: 151 pmol/g
[26]
  Control: 50%
[43]
  Level: 7410 pmol/g
[44]
  Level: 4910 pmol/g

## NCCc1ccc(O)c(O)c1 [DOPAMINE]
[6]
  Km: 7.8 µM

## CCCN1CCC[C@@H](c2cccc(O)c2)C1 [PRECLAMOL]
[45]
  Motor activity: 12
[30]
  Level: 5380 pmol/g
[31]
  Level: 16100 pmol/g
[46]
  Motor activity: 77
[32]
  Level: 243 pmol/g
[33]
  ED50: 0.8 µmol/kg
[35]
  Level: 280 pmol/g
[36]
  Level: 89 pmol/g
[37]
  Level: 21100 pmol/g
[38]
  ED50: 1.7 µmol/kg
[40]
  Level: 174 pmol/g
[47]
  Motor activity: 23
[41]
  Level: 104 pmol/g
[23]
  Control: 123%
[48]
  Level: 20300 pmol/g
[42]
  Level: 174 pmol/g
[26]
  Control: 118%
[43]
  Level: 5790 pmol/g
[44]
  Level: 3430 pmol/g

## CCCN1CCC[C@H](c2ccc(O)c(O)c2)C1
[1]
  Motor activity: 20
[33]
  ED50: 6.2 µmol/kg
[2]
  Level: 2050 pmol/g
[3]
  Level: 7200 pmol/g
[4]
  Level: 1910 pmol/g
[5]
  Level: 1620 pmol/g
[6]
  Km: 65 µM
[7]
  Ratio: 346
[8]
  Km: 121 µM
[9]
  Level: 9540 pmol/g
[38]
  ED50: 7 µmol/kg
[10]
  Level: 5850 pmol/g
[11]
  Motor activity: 24
[12]
  Level: 1550 pmol/g
[13]
  Ki: 57.8 µM
[14]
  Ki: 0.011 µM
[15]
  Level: 150 pmol/g
[17]
  Level: 18 pmol/g
[18]
  Level: 227 pmol/g
[19]
  Level: 22 pmol/g
[20]
  Level: 6000 pmol/g
[21]
  Level: 112 pmol/g
[22]
  Level: 4340 pmol/g
[23]
  Control: 49%
[24]
  Level: 2750 pmol/g
[25]
  Production (pM (mg of protein)-1): 46
[26]
  Control: 65%
[27]
  Level: 8470 pmol/g
[29]
  Level: 1380 pmol/g

— ChEMBL document CHEMBL1123228, “Enantiomers of 3-(3,4-dihydroxyphenyl)- and 3-(3-hydroxyphenyl)-N-n-propylpiperidine: central pre- and postsynaptic dopaminergic effects and pharmacokinetics” (J Med Chem, 1986)
